Each block holds one compound with its values, some of them ahead of it.
Assays:
MT4 [1] = assay: Inhibitory activity against MT-4 cells; assay type: functional; conditions: Homo sapiens, read-out: ED50 (the source's name)
Outline: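 HIV-induced cytopathic effect measured in MT-4 cells, with cell viability read out using the vital dye XTT. ED50 was calculated from the percent cytoprotection for each compound.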

MT4 [2] = assay: Inhibitory activity against MT-4 cells, in the presence of human serum; assay type: functional; conditions: read-out: ED50 (the source's name)
Outline: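 HIV cytopathic assay in MT-4 cells run in the presence of 40% human serum, with viability read out using the vital dye XTT. ED50 was calculated from the percent cytoprotection.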

[3] = biological target: Human immunodeficiency virus type 1 protease (Human immunodeficiency virus 1, UniProt Q72874); assay: Inhibitory activity against HIV-1 protease (Escherichia coli)
Outline: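 Recombinant HIV-1 protease, cloned and expressed in E. coli. Ki values were determined with a fluorometric assay.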

SMILES: CNC(=O)[C@@H](NC(=O)[C@H](OCc1ccccc1)[C@H](O)[C@@H](O)[C@@H](OCc1ccccc1)C(=O)N[C@H](C(=O)NC)C(C)C)C(C)C
EC50 (MT4 [1]): 1300 nM
EC50 (MT4 [2]): 34000 nM

SMILES: O=C(NC1c2ccccc2C[C@H]1O)[C@H](OCc1ccccc1)[C@H](O)[C@@H](O)[C@@H](OCc1ccccc1)C(=O)N[C@H]1c2ccccc2C[C@H]1O (some centres not stated)
EC50 (MT4 [1]): 96 nM
EC50 (MT4 [2]): 1500 nM
Ki [3]: 0.6 nM

Ki [3]: 1.1 nM
SMILES: O=C(NC1c2ccccc2C[C@H]1O)[C@H](CCc1ccccc1)[C@@H](O)[C@H](O)[C@@H](CCc1ccccc1)C(=O)N[C@H]1c2ccccc2C[C@H]1O (some centres not stated)
EC50 (MT4 [1]): 93 nM
EC50 (MT4 [2]): 390 nM

SMILES: CNC(=O)[C@@H](NC(=O)[C@H](CCc1ccccc1)[C@@H](O)[C@H](O)[C@@H](CCc1ccccc1)C(=O)N[C@H](C(=O)NC)C(C)C)C(C)C
EC50 (MT4 [1]): 1900 nM
EC50 (MT4 [2]): 1400 nM
Ki [3]: 0.4 nM

Ki [3]: 28 nM
SMILES: O=C(NC1c2ccccc2C[C@H]1O)[C@H](CCc1ccccc1)[C@H](O)[C@H](O)[C@@H](CCc1ccccc1)C(=O)N[C@H]1c2ccccc2C[C@H]1O (some centres not stated)
EC50 (MT4 [1]): > 10000 nM
EC50 (MT4 [2]): 15000 nM

SMILES: CNC(=O)[C@@H](NC(=O)[C@H](CCc1ccccc1)[C@H](O)[C@H](O)[C@@H](CCc1ccccc1)C(=O)N[C@H](C(=O)NC)C(C)C)C(C)C
EC50 (MT4 [1]): > 10000 nM
EC50 (MT4 [2]): > 10000 nM
Ki [3]: 112 nM

From ChEMBL document CHEMBL1134627, “Synthesis of novel, potent, diol-based HIV-1 protease inhibitors via intermolecular pinacol homocoupling of (2S)-2-benzyloxymethyl-4-phenylbutanal” (J Med Chem, 2001)
